Experimental data from ChEMBL document CHEMBL1687778, “Genetic determinants involved in the susceptibility of Pseudomonas aeruginosa to beta-lactam antibiotics” (2010).
≈ marks a conversion by molar mass, not a printed value.

Key:
Pseudomonas aeruginosa [1] = assay: Antimicrobial activity against Pseudomonas aeruginosa PA14 PA1195 harboring mutation in putative dimethylarginine dimethylaminohydrolase by Etest method; type: functional
Outline: (§1)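 Overnight LB cultures (37°C) diluted in sterile 0.85% NaCl to about 1 × 10^7 CFU/ml. 100 µl spread on Mueller-Hinton agar, one Etest strip per plate, 18 h at 37°C. Ceftazidime, imipenem and meropenem tested. Wild-type PA14 plate included in each set. Each mutant verified in triplicate.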

Pseudomonas aeruginosa [2] = assay: Antimicrobial activity against Pseudomonas aeruginosa PA14 PA0402 harboring pyrB mutant gene by Etest method; type: functional; outline: as §1
Pseudomonas aeruginosa [3] = assay: Antimicrobial activity against Pseudomonas aeruginosa PA14 PA3649 harboring mutation in putative membrane-associated zinc metalloprotease by Etest method; type: functional
Outline: (§2)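 Etest MIC. Overnight LB cultures at 37°C were diluted in sterile 0.85% NaCl to about 1 × 10^7 CFU/ml. 100 µl was spread on Mueller-Hinton agar, one strip was placed per plate, and plates were incubated at 37°C for 18 h. Equal cell numbers were seeded per plate, and results were verified in triplicate. PA14 wild type was included in each set as a susceptibility control.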

Pseudomonas aeruginosa [4] = assay: Antimicrobial activity against Pseudomonas aeruginosa PA14 PA3520 harboring mutation in putative periplasmic metal-binding protein by Etest method; type: functional; outline: as §2
Pseudomonas aeruginosa [5] = assay: Antimicrobial activity against Pseudomonas aeruginosa PA14 PA4007 harboring proA mutant gene by Etest method; type: functional; outline: as §2
Pseudomonas aeruginosa [6] = assay: Antimicrobial activity against Pseudomonas aeruginosa PA14 PA1011 harboring mutation in putative lipoprotein by Etest method; type: functional; outline: as §1
Pseudomonas aeruginosa [7] = assay: Antimicrobial activity against Pseudomonas aeruginosa harboring pBBR-algU complemented gene by Etest method
Pseudomonas aeruginosa [8] = assay: Antimicrobial activity against Pseudomonas aeruginosa harboring pBBR1MCS-3 expressing algU mutant gene by Etest method; type: functional
Outline: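 Etest MIC run in triplicate on a plasmid-carrying strain. The Mueller-Hinton agar contained tetracycline at 20 µg/ml for plasmid maintenance. The inoculum was about 1 × 10^7 CFU/ml in 0.85% NaCl, from an overnight LB culture grown at 37°C; 100 µl was spread per plate. One strip was placed per plate, with incubation at 37°C for 18 h.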

Pseudomonas aeruginosa [9] = assay: Antimicrobial activity against Pseudomonas aeruginosa PA14 PA4269 harboring rpoC mutant gene by Etest method; type: functional; outline: as §2
Pseudomonas aeruginosa [10] = assay: Antimicrobial activity against Pseudomonas aeruginosa PA14 PA5003 harboring mutation in conserved hypothetical protein by Etest method; type: functional; outline: as §2
Pseudomonas aeruginosa [11] = assay: Antimicrobial activity against Pseudomonas aeruginosa PA14 PA4459 harboring mutation in Conserved hypothetical protein by Etest method; type: functional; outline: as §2
Pseudomonas aeruginosa [12] = assay: Antimicrobial activity against Pseudomonas aeruginosa PA14 PA5192 harboring pckA mutant gene by Etest method; type: functional; outline: as §2
Pseudomonas aeruginosa [13] = assay: Antimicrobial activity against Pseudomonas aeruginosa PA14 PA0764 harboring mucB mutant gene by Etest method; type: functional; outline: as §1
Pseudomonas aeruginosa [14] = assay: Antimicrobial activity against Pseudomonas aeruginosa PA14 PA3800 harboring mutation in conserved hypothetical protein by Etest method; type: functional; outline: as §2
Pseudomonas aeruginosa [15] = assay: Antimicrobial activity against Pseudomonas aeruginosa PA14 PA2023 harboring galU mutant gene by Etest method; type: functional; outline: as §1
Pseudomonas aeruginosa [16] = assay: Antimicrobial activity against Pseudomonas aeruginosa PA14 PA5001 harboring mutation in conserved hypothetical protein by Etest method; type: functional; outline: as §2
Pseudomonas aeruginosa [17] = assay: Antimicrobial activity against Pseudomonas aeruginosa PA14 PA14_43090 harboring mutation in hypothetical protein by Etest method; type: functional; outline: as §1
Pseudomonas aeruginosa [18] = assay: Antimicrobial activity against Pseudomonas aeruginosa PA14 PA3721 harboring nalC mutant gene by Etest method; type: functional; outline: as §2
Pseudomonas aeruginosa [19] = assay: Antimicrobial activity against Pseudomonas aeruginosa PA14 PA0908 harboring mutation in hypothetical protein by Etest method; type: functional; outline: as §1
Pseudomonas aeruginosa [20] = assay: Antimicrobial activity against Pseudomonas aeruginosa harboring mucD mutant gene by Etest method
Pseudomonas aeruginosa [21] = assay: Antimicrobial activity against Pseudomonas aeruginosa PA14 PA3978 harboring mutation in hypothetical protein by Etest method; type: functional; outline: as §2
Pseudomonas aeruginosa [22] = assay: Antimicrobial activity against Pseudomonas aeruginosa PA14 PA4088 harboring mutation in putative aminotransferase by Etest method; type: functional; outline: as §2
Pseudomonas aeruginosa [23] = assay: Antimicrobial activity against Pseudomonas aeruginosa PA14 PA0958 harboring oprD mutant gene by Etest method; type: functional; outline: as §1
Pseudomonas aeruginosa [24] = assay: Antimicrobial activity against Pseudomonas aeruginosa PA14 PA5000 harboring wapR mutant gene by Etest method; type: functional; outline: as §2
Pseudomonas aeruginosa [25] = assay: Antimicrobial activity against Pseudomonas aeruginosa PA14 PA3620 harboring mutS mutant gene by Etest method; type: functional; outline: as §2
Pseudomonas aeruginosa [26] = assay: Antimicrobial activity against wild type Pseudomonas aeruginosa by Etest method
Pseudomonas aeruginosa [27] = assay: Antimicrobial activity against Pseudomonas aeruginosa PA14 PA4069 harboring mutation in putative dTDP-4-rhamnose reductase-related protein by Etest method; type: functional; outline: as §2
Pseudomonas aeruginosa [28] = assay: Antimicrobial activity against Pseudomonas aeruginosa PA14 PA4748 harboring tpiA mutant gene by Etest method; type: functional; outline: as §2
Pseudomonas aeruginosa [29] = assay: Antimicrobial activity against Pseudomonas aeruginosa PA14 PA5038 harboring aroB mutant gene by Etest method; type: functional; outline: as §2
Pseudomonas aeruginosa [30] = assay: Antimicrobial activity against Pseudomonas aeruginosa PA14 PA0427 harboring oprM mutant gene by Etest method; type: functional; outline: as §1
Pseudomonas aeruginosa [31] = assay: Antimicrobial activity against Pseudomonas aeruginosa PA14 PA2615 harboring ftsK mutant gene by Etest method; type: functional; outline: as §1
Pseudomonas aeruginosa [32] = assay: Antimicrobial activity against Pseudomonas aeruginosa PA14 PA3818 harboring suhB mutant gene by Etest method; type: functional; outline: as §2
Pseudomonas aeruginosa [33] = assay: Antimicrobial activity against Pseudomonas aeruginosa harboring pBBR1MCS-3 expressing mucD mutant gene by Etest method
Pseudomonas aeruginosa [34] = assay: Antimicrobial activity against Pseudomonas aeruginosa PA14 PA3145 harboring wbpL mutant gene by Etest method; type: functional; outline: as §1
Pseudomonas aeruginosa [35] = assay: Antimicrobial activity against Pseudomonas aeruginosa PA14 PA4393 harboring mutation in putative permease by Etest method; type: functional; outline: as §2
Pseudomonas aeruginosa [36] = assay: Antimicrobial activity against Pseudomonas aeruginosa PA14 PA1483 harboring cycH mutant gene by Etest method; type: functional; outline: as §1
Pseudomonas aeruginosa [37] = assay: Antimicrobial activity against Pseudomonas aeruginosa PA14 PA4109 harboring ampR mutant gene by Etest method; type: functional; outline: as §2

Row | Compound | MIC (Pseudomonas aeruginosa [1]) [µg/mL] | MIC (Pseudomonas aeruginosa [2]) [µg/mL] | MIC (Pseudomonas aeruginosa [3]) [µg/mL] | MIC (Pseudomonas aeruginosa [4]) [µg/mL] | MIC (Pseudomonas aeruginosa [5]) [µg/mL] | MIC (Pseudomonas aeruginosa [6]) [µg/mL] | MIC (Pseudomonas aeruginosa [9]) [µg/mL] | MIC (Pseudomonas aeruginosa [10]) [µg/mL] | MIC (Pseudomonas aeruginosa [11]) [µg/mL] | MIC (Pseudomonas aeruginosa [12]) [µg/mL] | MIC (Pseudomonas aeruginosa [13]) [µg/mL] | MIC (Pseudomonas aeruginosa [14]) [µg/mL] | MIC (Pseudomonas aeruginosa [15]) [µg/mL] | MIC (Pseudomonas aeruginosa [16]) [µg/mL] | MIC (Pseudomonas aeruginosa [17]) [µg/mL] | MIC (Pseudomonas aeruginosa [18]) [µg/mL] | MIC (Pseudomonas aeruginosa [19]) [µg/mL] | MIC (Pseudomonas aeruginosa [21]) [µg/mL] | MIC (Pseudomonas aeruginosa [22]) [µg/mL] | MIC (Pseudomonas aeruginosa [23]) [µg/mL] | further results
1 | C[C@@H](O)[C@H]1C(=O)N2C(C(=O)O)=C(SCCNC=N)C[C@H]12 [IMIPENEM ANHYDROUS] | 0.38 (≈ 1.27 µM) | 0.38 (≈ 1.27 µM) | 0.25 (≈ 0.835 µM) | 0.5 (≈ 1.67 µM) | 0.19 (≈ 0.635 µM) | 0.5 (≈ 1.67 µM) | 0.5 (≈ 1.67 µM) | 0.5 (≈ 1.67 µM) | 0.25 (≈ 0.835 µM) | 0.38 (≈ 1.27 µM) | 0.25 (≈ 0.835 µM) | 0.38 (≈ 1.27 µM) | 0.094 (≈ 0.314 µM) | 0.38 (≈ 1.27 µM) | 0.38 (≈ 1.27 µM) | 0.5 (≈ 1.67 µM) | 1.5 (≈ 5.01 µM) | 0.094 (≈ 0.314 µM) | 0.38 (≈ 1.27 µM) | 2 (≈ 6.68 µM) | MIC (Pseudomonas aeruginosa [7]): 0.5 µg/mL (≈ 1.67 µM); MIC (Pseudomonas aeruginosa [8]): 0.38 µg/mL (≈ 1.27 µM); MIC (Pseudomonas aeruginosa [20]): 0.25 µg/mL (≈ 0.835 µM); MIC (Pseudomonas aeruginosa [24]): 0.5 µg/mL (≈ 1.67 µM); MIC (Pseudomonas aeruginosa [25]): 0.38 µg/mL (≈ 1.27 µM); MIC (Pseudomonas aeruginosa [26]): 0.5 µg/mL (≈ 1.67 µM); MIC (Pseudomonas aeruginosa [27]): 0.25 µg/mL (≈ 0.835 µM); MIC (Pseudomonas aeruginosa [28]): 0.38 µg/mL (≈ 1.27 µM); MIC (Pseudomonas aeruginosa [29]): 0.38 µg/mL (≈ 1.27 µM); MIC (Pseudomonas aeruginosa [30]): 0.38 µg/mL (≈ 1.27 µM); MIC (Pseudomonas aeruginosa [31]): 0.19 µg/mL (≈ 0.635 µM); MIC (Pseudomonas aeruginosa [32]): 0.38 µg/mL (≈ 1.27 µM); MIC (Pseudomonas aeruginosa [33]): 0.25 µg/mL (≈ 0.835 µM); MIC (Pseudomonas aeruginosa [34]): 0.38 µg/mL (≈ 1.27 µM); MIC (Pseudomonas aeruginosa [35]): 0.25 µg/mL (≈ 0.835 µM); MIC (Pseudomonas aeruginosa [36]): 0.5 µg/mL (≈ 1.67 µM)
2 | C[C@@H](O)[C@H]1C(=O)N2C(C(=O)O)=C(S[C@@H]3CN[C@H](C(=O)N(C)C)C3)[C@H](C)[C@H]12 [MEROPENEM] | 0.125 (≈ 0.326 µM) | 0.125 (≈ 0.326 µM) | 0.125 (≈ 0.326 µM) | 0.38 (≈ 0.991 µM) | 0.125 (≈ 0.326 µM) | 0.19 (≈ 0.495 µM) | 0.094 (≈ 0.245 µM) | 0.25 (≈ 0.652 µM) | 0.125 (≈ 0.326 µM) | 0.25 (≈ 0.652 µM) | 0.125 (≈ 0.326 µM) | 0.125 (≈ 0.326 µM) | 0.38 (≈ 0.991 µM) | 0.38 (≈ 0.991 µM) | 0.125 (≈ 0.326 µM) | 0.38 (≈ 0.991 µM) | 0.25 (≈ 0.652 µM) | 0.125 (≈ 0.326 µM) | 0.125 (≈ 0.326 µM) | 1 (≈ 2.61 µM) | MIC (Pseudomonas aeruginosa [37]): 0.125 µg/mL (≈ 0.326 µM); MIC (Pseudomonas aeruginosa [24]): 0.38 µg/mL (≈ 0.991 µM); MIC (Pseudomonas aeruginosa [25]): 0.125 µg/mL (≈ 0.326 µM); MIC (Pseudomonas aeruginosa [27]): 0.064 µg/mL (≈ 0.167 µM); MIC (Pseudomonas aeruginosa [28]): 0.25 µg/mL (≈ 0.652 µM); MIC (Pseudomonas aeruginosa [29]): 0.25 µg/mL (≈ 0.652 µM); MIC (Pseudomonas aeruginosa [30]): 0.023 µg/mL (≈ 0.06 µM); MIC (Pseudomonas aeruginosa [31]): 0.064 µg/mL (≈ 0.167 µM); MIC (Pseudomonas aeruginosa [32]): 0.064 µg/mL (≈ 0.167 µM); MIC (Pseudomonas aeruginosa [34]): 0.094 µg/mL (≈ 0.245 µM); MIC (Pseudomonas aeruginosa [35]): 0.19 µg/mL (≈ 0.495 µM); MIC (Pseudomonas aeruginosa [36]): 0.125 µg/mL (≈ 0.326 µM)
